In ChEMBL document CHEMBL4613275, “Sulfonimide and Amide Derivatives as Novel PPARα Antagonists: Synthesis, Antiproliferative Activity, and Docking Studies” (ACS Med Chem Lett, 2020):
One block for each molecule: values may come before it. Calls of active or inactive are those of the source. The rule behind the calls is not given here.

Assays:
Homo sapiens [1] = species on record: Homo sapiens; assay: Antiproliferative activity against human PTJ64i cells assessed as inhibition of cell growth at 75 uM incubated for 72 hrs by MTT assay relative to control; assay type: functional
Homo sapiens [2] = species on record: Homo sapiens; assay: (§1) Antiproliferative activity against human PTJ86i cells assessed as inhibition of cell growth at 75 uM incubated for 72 hrs by MTT assay relative to control; assay type: functional
[3] = molecular target: T1, Peroxisome proliferator-activated receptor gamma (Homo sapiens) (UniProt P37231); assay: Effect on GAL4-tagged human PPARgamma LBD expressed in human HepG2 cells incubated for 20 to 22 hrs by luciferase reporter gene assay; assay type: cell-based
T1 sequence (whole entry): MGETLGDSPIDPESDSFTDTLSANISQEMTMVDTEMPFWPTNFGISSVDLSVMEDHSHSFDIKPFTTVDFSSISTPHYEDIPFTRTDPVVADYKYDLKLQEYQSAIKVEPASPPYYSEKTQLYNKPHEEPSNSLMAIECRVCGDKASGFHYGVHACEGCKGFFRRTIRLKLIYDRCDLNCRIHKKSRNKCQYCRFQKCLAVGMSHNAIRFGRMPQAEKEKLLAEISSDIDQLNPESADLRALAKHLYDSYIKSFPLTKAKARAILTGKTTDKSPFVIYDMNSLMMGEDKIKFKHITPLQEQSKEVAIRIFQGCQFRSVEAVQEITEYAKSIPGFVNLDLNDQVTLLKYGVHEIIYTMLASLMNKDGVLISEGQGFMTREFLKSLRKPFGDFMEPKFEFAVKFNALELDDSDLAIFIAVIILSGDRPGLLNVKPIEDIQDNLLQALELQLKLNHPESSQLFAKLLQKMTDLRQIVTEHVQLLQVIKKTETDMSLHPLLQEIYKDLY

[4] = molecular target: T2, Peroxisome proliferator-activated receptor alpha (Homo sapiens, UniProt Q07869); assay: Antagonist activity at GAL4-tagged human PPARalpha LBD expressed in human HepG2 cells assessed as inhibition of Wy14,643-induced receptor transactivation incubated for 20 to 22 hrs by luciferase reporter gene assay; assay type: cell-based
T2 sequence (Q07869 whole entry): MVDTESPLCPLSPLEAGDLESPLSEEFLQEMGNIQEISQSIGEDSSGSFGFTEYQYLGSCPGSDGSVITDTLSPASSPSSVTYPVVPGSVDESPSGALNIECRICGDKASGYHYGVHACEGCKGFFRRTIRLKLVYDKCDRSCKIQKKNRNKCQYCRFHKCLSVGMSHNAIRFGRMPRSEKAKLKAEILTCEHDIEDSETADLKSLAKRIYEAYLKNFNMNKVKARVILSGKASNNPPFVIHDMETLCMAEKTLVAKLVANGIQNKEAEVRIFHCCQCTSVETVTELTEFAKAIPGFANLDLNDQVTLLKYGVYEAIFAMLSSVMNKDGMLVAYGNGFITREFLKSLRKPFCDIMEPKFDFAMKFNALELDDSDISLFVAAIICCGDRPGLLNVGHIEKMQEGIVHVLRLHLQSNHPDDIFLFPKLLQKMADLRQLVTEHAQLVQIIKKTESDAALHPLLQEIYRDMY

HepG2 = assay: Cytotoxicity against human HepG2 cells at >5 uM; assay type: cell-based
[5] = molecular target: T3, Peroxisome proliferator-activated receptor gamma (Homo sapiens, UniProt P37231); assay: Antagonist activity at GAL4-tagged human PPARgamma LBD expressed in human HepG2 cells assessed as inhibition of Rosiglitazone-induced receptor transactivation incubated for 20 to 22 hrs by luciferase reporter gene assay
T3 sequence (P37231 whole entry): T1 sequence (whole entry)

ASPC1 [6] = assay: Antiproliferative activity against human AsPC1 cells assessed as inhibition of cell growth at 75 uM incubated for 72 hrs by MTT assay relative to control; assay type: functional; details: ASPC1, 72 h
BXPC-3 [7] = assay: Antiproliferative activity against human BxPC3 cells assessed as inhibition of cell growth at 75 uM incubated for 72 hrs by MTT assay relative to control; assay type: functional; details: BXPC-3, 72 h
Capan-2 [8] = assay: Antiproliferative activity against human Capan2 cells assessed as inhibition of cell growth at 75 uM incubated for 72 hrs by MTT assay relative to control; assay type: functional; details: Capan-2, 72 h
HT-29 [9] = assay: Antiproliferative activity against human HT-29 cells assessed as inhibition of cell growth at 75 uM incubated for 72 hrs by MTT assay relative to control; assay type: functional; details: HT-29, 72 h
SW480 [10] = assay: Antiproliferative activity against human SW480 cells assessed as inhibition of cell growth at 75 uM incubated for 72 hrs by MTT assay relative to control; assay type: functional; details: SW480, 72 h
[11] = as §1; assay type: functional
A498 [12] = assay: Antiproliferative activity against human A498 cells assessed as inhibition of cell growth at 75 uM incubated for 72 hrs by MTT assay relative to control; assay type: functional; details: A498, 72 h
ASPC1 [13] = assay: Antiproliferative activity against human AsPC1 cells assessed as inhibition of cell growth incubated for 72 hrs by MTT assay; assay type: functional
How it was run: (§2)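 MTT viability assay after 72 h exposure to compound over 0–24 μM, 24 μM being the highest concentration. […] Data are means ± SD of duplicate experiments, five replicates each.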

BXPC-3 [14] = assay: Antiproliferative activity against human BxPC3 cells assessed as inhibition of cell growth incubated for 72 hrs by MTT assay; assay type: functional; how it was run: as §2
Capan-2 [15] = assay: Antiproliferative activity against human Capan2 cells assessed as inhibition of cell growth incubated for 72 hrs by MTT assay; assay type: functional; how it was run: as §2
HT-29 [16] = assay: Antiproliferative activity against human HT-29 cells assessed as inhibition of cell growth incubated for 72 hrs by MTT assay; assay type: functional; how it was run: as §2
SW480 [17] = assay: Antiproliferative activity against human SW480 cells assessed as inhibition of cell growth incubated for 72 hrs by MTT assay; assay type: functional; how it was run: as §2
Homo sapiens [18] = species on record: Homo sapiens; assay: Antiproliferative activity against human PTJ64i cells assessed as inhibition of cell growth incubated for 72 hrs by MTT assay; assay type: functional; how it was run: as §2
Homo sapiens [19] = species on record: Homo sapiens; assay: Antiproliferative activity against human PTJ86i cells assessed as inhibition of cell growth incubated for 72 hrs by MTT assay; assay type: functional; how it was run: as §2
A498 [20] = assay: Antiproliferative activity against human A498 cells assessed as inhibition of cell growth incubated for 72 hrs by MTT assay; assay type: functional; how it was run: as §2
HFF-1 = assay: Cytotoxicity against human HFF1 cells assessed as reduction in cell viability incubated for 72 hrs by MTT assay; assay type: cell-based; details: hff-1, 72 h; how it was run: as §2
[21] = Selectivity index, ratio of CC50 for human HFF1 cells to CC50 for human PTJ86i cells; assay type: toxicity; details: HFF1 cells and PTJ86i cells
[22] = Selectivity index, ratio of CC50 for human HFF1 cells to CC50 for human PTJ64i cells; assay type: toxicity; details: HFF1 cells and PTJ64i cells
[23] = molecular target: T1, Peroxisome proliferator-activated receptor gamma (Homo sapiens); assay: Agonist activity at GAL4-tagged human PPARgamma LBD expressed in human HepG2 cells incubated for 20 to 22 hrs by luciferase reporter gene assay; assay type: cell-based

Imax [3]: 87%
IC50 [4]: 1200 nM
IC50 [5]: 14 µM
SMILES: CC(C)(Oc1ccc(CCOc2ccc(/N=N/c3ccccc3)cc2)cc1)C(=O)NS(=O)(=O)c1ccccc1
Activity (HepG2): Toxic

Activity [3]: inactive
IC50 [4]: 240 nM
SMILES: CC(C)(Oc1ccc(CCOc2ccc(NC(=O)c3ccccc3)cc2)cc1)C(=O)NS(=O)(=O)c1ccccc1
inhibition at 75 µM (ASPC1 [6]): 41 to 92%
inhibition at 75 µM (BXPC-3 [7]): 41 to 92%
inhibition at 75 µM (Capan-2 [8]): 41 to 92%
inhibition at 75 µM (HT-29 [9]): 52 to 98%
inhibition at 75 µM (SW480 [10]): 52 to 98%
inhibition at 75 µM [11]: 84 to 98%
inhibition at 75 µM (A498 [12]): 51 to 71%
inhibition (ASPC1 [13]): Dose-dependent effect
CC50 (ASPC1 [13]; ASPC1, 72 h): 7 µM
inhibition (BXPC-3 [14]): Dose-dependent effect
CC50 (BXPC-3 [14]; BXPC-3, 72 h): 7 µM
inhibition (Capan-2 [15]): Dose-dependent effect
CC50 (Capan-2 [15]; Capan-2, 72 h): 7 µM
inhibition (HT-29 [16]): Dose-dependent effect
CC50 (HT-29 [16]; HT-29, 72 h): 7 µM
inhibition (SW480 [17]): Dose-dependent effect
CC50 (SW480 [17]; SW480, 72 h): 7 µM
inhibition (Homo sapiens [18]): Dose-dependent effect
inhibition (Homo sapiens [19]): Dose-dependent effect
inhibition (A498 [20]): Dose-dependent effect
CC50 (A498 [20]; A498, 72 h): 4.6 µM
CC50 (HFF-1): > 24 µM
selectivity ratio [21]: > 11.3
selectivity ratio [22]: > 9.45

Activity [3]: inactive
IC50 [4]: 6100 nM
SMILES: CC(C)(Oc1ccc(CCOc2ccc(NC(=O)Nc3ccccc3)cc2)cc1)C(=O)Nc1ccccc1

Activity [3]: inactive
IC50 [4]: 1520 nM
SMILES: CC(C)(Oc1ccc(CCOc2ccc(NC(=O)Nc3ccccc3)cc2)cc1)C(=O)NS(=O)(=O)c1ccccc1

More lines, now with the values behind:

SMILES: Cc1cccc(Nc2cc(Cl)nc(SCC(=O)O)n2)c1C
inhibition (Homo sapiens [1]): inactive
inhibition (Homo sapiens [2]): inactive

SMILES: CC(C)(CCCOc1ccc(/C=C/c2ccccc2)cc1)C(=O)NS(=O)(=O)c1ccccc1
Activity [23]: inactive
Activity (HepG2): Toxic

SMILES: CCCCNC(=O)C(C)(C)Oc1ccc(CCOc2ccc(NC(=O)c3ccccc3)cc2)cc1
Activity [3]: inactive

SMILES: CCC(=O)NC[C@H](Cc1ccc(OCCc2nc(-c3ccccc3)oc2C)cc1)N/C(C)=C\C(=O)c1ccc(C(F)(F)F)cc1
inhibition at 75 µM [11]: 85 to 92%

SMILES: CC(C)(CCCOc1ccc(/C=C/c2ccccc2)cc1)C(=O)NS(C)(=O)=O
Activity [23]: inactive
Activity (HepG2): Toxic

SMILES: CC(C)(Oc1ccc(CCOc2ccc(NC(=O)c3ccccc3)cc2)cc1)C(=O)NCc1ccccc1
Activity [3]: inactive
IC50 [4]: 12100 nM
